Results taken from ChEMBL document CHEMBL3352173, “Optimization of pyrrolamide topoisomerase II inhibitors toward identification of an antibacterial clinical candidate (AZD5099)” (J Med Chem, 2014).
Values after ≈ are worked out from the molar mass of the structure shown.

Key:
Haemophilus influenzae = test: Antimicrobial activity against Haemophilus influenzae by broth microdilution/CLSI method; assay type: functional; details: Haemophilus influenzae; read-out: MIC
DNA gyrase subunit B = DNA gyrase subunit B (Staphylococcus aureus, UniProt P0A0K8); test: Inhibition of ATPase activity of Staphylococcus aureus GyrB
DNA gyrase subunit B, sequence (P0A0K8 whole entry): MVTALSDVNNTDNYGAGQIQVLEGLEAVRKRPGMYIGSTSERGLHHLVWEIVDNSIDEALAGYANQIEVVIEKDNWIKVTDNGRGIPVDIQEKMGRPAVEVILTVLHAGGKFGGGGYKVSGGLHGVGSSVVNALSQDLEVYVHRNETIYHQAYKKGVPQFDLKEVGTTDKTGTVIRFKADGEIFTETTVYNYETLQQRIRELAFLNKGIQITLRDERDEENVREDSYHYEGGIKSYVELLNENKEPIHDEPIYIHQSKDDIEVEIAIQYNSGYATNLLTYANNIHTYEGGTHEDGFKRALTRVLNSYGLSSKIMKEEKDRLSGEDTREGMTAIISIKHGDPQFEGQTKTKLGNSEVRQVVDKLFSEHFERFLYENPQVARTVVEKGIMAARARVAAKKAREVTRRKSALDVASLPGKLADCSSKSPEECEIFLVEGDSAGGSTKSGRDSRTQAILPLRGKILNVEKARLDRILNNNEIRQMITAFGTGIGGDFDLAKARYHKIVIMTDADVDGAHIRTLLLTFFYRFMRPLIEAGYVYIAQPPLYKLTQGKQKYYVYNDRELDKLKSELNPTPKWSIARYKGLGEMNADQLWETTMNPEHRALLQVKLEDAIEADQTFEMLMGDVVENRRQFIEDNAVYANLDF
How it was run: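 IC50 was determined against S. aureus GyrB in the routine screening assay. The enzyme concentration limits resolution below 10 nM.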

Streptococcus pneumoniae = test: Antibacterial activity against Streptococcus pneumoniae by broth microdilution/CLSI method; assay type: functional; details: Streptococcus pneumoniae; read-out: MIC
Streptococcus pyogenes = test: Antimicrobial activity against Streptococcus pyogenes by broth microdilution/CLSI method; assay type: functional
Staphylococcus aureus [1] = test: Antimicrobial activity against methicillin-sensitive Staphylococcus aureus by broth microdilution/CLSI method; assay type: functional; details: Staphylococcus aureus; read-out: MIC
Staphylococcus aureus [2] = test: Antimicrobial activity against methicillin, quinolone-resistant Staphylococcus aureus by broth microdilution/CLSI method; assay type: functional; details: Staphylococcus aureus; read-out: MIC
Moraxella catarrhalis = test: Antimicrobial activity against Moraxella catarrhalis by broth microdilution/CLSI method; assay type: functional; details: Moraxella catarrhalis; read-out: MIC
Escherichia coli [3] = test: Antimicrobial activity against wild-type Escherichia coli Eco523 by broth microdilution/CLSI method; assay type: functional; details: Escherichia coli, Eco523; read-out: MIC
Escherichia coli [4] = test: Antimicrobial activity against Escherichia coli tolC- by broth microdilution/CLSI method; assay type: functional; details: Escherichia coli; read-out: MIC
[5] = Octanol-phosphate buffer distribution coefficient, log D of the compound at pH 7.4 by shake flask method; assay type: physicochemical
[6] = Percentage unbound in human plasma; assay type: ADME, cell-free
[7] = Solubility of the compound; assay type: physicochemical

SMILES | MIC (Haemophilus influenzae) [µg/mL] | IC50 (DNA gyrase subunit B) [nM] | MIC (Streptococcus pneumoniae) [µg/mL] | MIC (Streptococcus pyogenes) [µg/mL] | MIC (Staphylococcus aureus [1]) [µg/mL] | MIC (Staphylococcus aureus [2]) [µg/mL] | MIC (Moraxella catarrhalis) [µg/mL] | MIC (Escherichia coli [3]) [µg/mL] | MIC (Escherichia coli [4]) [µg/mL] | logD [5] | fraction unbound [6] | solubility [7] [µM]
COC1(OC)CN(c2ncc(C(=O)O)s2)CC[C@H]1NC(=O)c1[nH]c(C)c(Cl)c1Cl | 1 (≈ 2.16 µM) | 14 | 0.13 (≈ 0.281 µM) | 0.25 (≈ 0.54 µM) | 2 (≈ 4.32 µM) | 2 (≈ 4.32 µM) | 0.5 (≈ 1.08 µM) | > 64 | 0.5 (≈ 1.08 µM) | 0.24 | 0.018 | > 1000
CO[C@H]1CO[C@@]2(CN(c3ncc(C(=O)O)s3)CC[C@H]2NC(=O)c2[nH]c(C)c(Cl)c2Cl)OC1 (relative stereo) | 2 (≈ 3.96 µM) | < 10 | 0.063 (≈ 0.125 µM) | 0.063 (≈ 0.125 µM) | 4 (≈ 7.91 µM) | 8 (≈ 15.8 µM) | 1 (≈ 1.98 µM) | > 64 | 1 (≈ 1.98 µM) | 0.15 | 0.053 | > 1000
Cc1[nH]c(C(=O)N[C@@H]2CCN(c3ncc(C(=O)O)s3)CC23OCC(C)(C)CO3)c(Cl)c1Cl | 0.25 (≈ 0.497 µM) | < 10 | < 0.063 | < 0.063 | 0.5 (≈ 0.993 µM) | 0.5 (≈ 0.993 µM) | < 0.063 | > 64 | 1 (≈ 1.99 µM) | 1.07 | 0.02 | > 1000
COC[C@H]1CN(c2ncc(C(=O)O)s2)CC[C@H]1NC(=O)c1[nH]c(C)c(Cl)c1Cl (racemic) | > 8 | 54 | 4 (≈ 8.94 µM) | – | > 8 | – | 2 (≈ 4.47 µM) | > 8 | 1 (≈ 2.24 µM) | 0.06 | 0.052 | –
CCO[C@H]1CN(c2ncc(C(=O)O)s2)CC[C@H]1NC(=O)c1[nH]c(C)c(Cl)c1Cl (racemic) | 2 (≈ 4.47 µM) | < 10 | 0.031 (≈ 0.0693 µM) | – | 1 (≈ 2.24 µM) | 2 (≈ 4.47 µM) | 0.13 (≈ 0.291 µM) | > 8 | 1 (≈ 2.24 µM) | 0.67 | 0.031 | –
Cc1[nH]c(C(=O)N[C@@H]2CCN(c3ncc(C(=O)O)s3)C[C@@H]2CO)c(Cl)c1Cl (racemic) | 16 (≈ 36.9 µM) | 18 | 8 (≈ 18.5 µM) | – | > 64 | 64 (≈ 148 µM) | 1 (≈ 2.31 µM) | > 64 | 1 (≈ 2.31 µM) | -0.42 | – | –
C=CCO[C@H]1CN(c2ncc(C(=O)O)s2)CC[C@H]1NC(=O)c1[nH]c(C)c(Cl)c1Cl (racemic) | 0.5 (≈ 1.09 µM) | < 10 | < 0.063 | < 0.063 | 0.5 (≈ 1.09 µM) | 1 (≈ 2.18 µM) | < 0.063 | > 8 | 0.13 (≈ 0.283 µM) | – | – | –
Cc1[nH]c(C(=O)N[C@@H]2CCN(c3ncc(C(=O)O)s3)CC23OCC2(CC2)CO3)c(Cl)c1Cl | 0.13 (≈ 0.259 µM) | < 10 | < 0.063 | < 0.063 | 0.5 (≈ 0.997 µM) | 0.5 (≈ 0.997 µM) | < 0.063 | > 64 | 1 (≈ 1.99 µM) | 0.88 | 0.012 | > 1000
Cc1[nH]c(C(=O)N[C@@H]2CCN(c3ncc(C(=O)O)s3)CC23OCCCO3)c(Cl)c1Cl | 1 (≈ 2.1 µM) | < 10 | 0.063 (≈ 0.133 µM) | 0.063 (≈ 0.133 µM) | 2 (≈ 4.21 µM) | 4 (≈ 8.41 µM) | 0.13 (≈ 0.273 µM) | > 64 | 1 (≈ 2.1 µM) | 0.4 | 0.03 | > 1000
Cc1[nH]c(C(=O)N[C@@H]2CCN(c3ncc(C(=O)O)s3)C[C@@H]2O)c(Cl)c1Cl (racemic) | 1 (≈ 2.38 µM) | 16 | 0.5 (≈ 1.19 µM) | – | 16 (≈ 38.2 µM) | 16 (≈ 38.2 µM) | 4 (≈ 9.54 µM) | > 64 | 1 (≈ 2.38 µM) | -0.67 | – | –
Cc1[nH]c(C(=O)N[C@@H]2CCN(c3ncc(C(=O)O)s3)C[C@@H]2S(C)(=O)=O)c(Cl)c1Cl (racemic) | > 8 | < 10 | > 8 | 8 (≈ 16.6 µM) | > 8 | – | > 8 | > 8 | > 8 | -1.1 | 0.13 | > 1000
Cc1[nH]c(C(=O)N[C@@H]2CCN(c3ncc(C(=O)O)s3)C[C@@H]2F)c(Cl)c1Cl | 0.3 (≈ 0.712 µM) | < 10 | 0.078 (≈ 0.185 µM) | 0.092 (≈ 0.218 µM) | 1.3 (≈ 3.09 µM) | 2.2 (≈ 5.22 µM) | 0.046 (≈ 0.109 µM) | > 64 | 0.081 (≈ 0.192 µM) | – | – | –
CO[C@H]1CO[C@]2(CN(c3ncc(C(=O)O)s3)CC[C@H]2NC(=O)c2[nH]c(C)c(Cl)c2Cl)OC1 (relative stereo) | 1 (≈ 1.98 µM) | < 10 | 0.063 (≈ 0.125 µM) | 0.063 (≈ 0.125 µM) | 4 (≈ 7.91 µM) | 4 (≈ 7.91 µM) | 0.13 (≈ 0.257 µM) | > 64 | 1 (≈ 1.98 µM) | -0.18 | 0.053 | > 1000
